Columns and labels:
[1] = Toxicity day survivors expressed as number of animals that survived to day five/ number of test animals under control group B at a dose of 12.5 mg/kg; 6 survived out of 6; assay type: functional, Mus musculus
[2] = Percent increase in life span of test animals compared to untreated tumor-bearing control group B animals at a dose of 12.5 mg/kg; assay type: functional; conditions: Mus musculus
P388 [3] = test: Log cell population relative to cell population at the beginning of treatment compared to control group B at a dose of 25 mg/kg; assay type: functional, Mus musculus
[4] = Antileukemic activity against Murine P388 lymphocytic leukemia, body weight difference of the test animals compared to control group B animals at a dose of 25 mg/kg; assay type: functional, Mus musculus; parameters: unit not given here
In short: (§1)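 CD2F1 mice implanted intraperitoneally with ascitic fluid carrying ca. 1×10^6 P388 cells, under the NCI protocol. Dosing was intraperitoneal, starting 24 h after inoculation, then every 24 h for five doses in total. The body weight difference of treated mice is taken against untreated controls. Toxicity day survivors are the mice alive at day five out of those tested.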

P388 [5] = test: Log cell population relative to cell population at the beginning of treatment compared to control group B at a dose of 12.5 mg/kg; assay type: functional, Mus musculus
[6] = Percent increase in life span of test animals compared to untreated tumor-bearing control group B animals at a dose of 50 mg/kg; assay type: functional; conditions: Mus musculus
P388 [7] = test: Log cell population relative to cell population at the beginning of treatment compared to control group B at a dose of 100 mg/kg; assay type: functional, Mus musculus
[8] = Percent increase in life span of test animals compared to untreated tumor-bearing control group B animals at a dose of 25 mg/kg; assay type: functional; conditions: Mus musculus
[9] = Antileukemic activity against Murine P388 lymphocytic leukemia, body weight difference of the test animals compared to control group B animals at a dose of 100 mg/kg; assay type: functional, Mus musculus; parameters: unit not given here; in short: as §1
[10] = Toxicity day survivors expressed as number of animals that survived to day five/ number of test animals under control group B at a dose of 25 mg/kg; 6 survived out of 6; assay type: functional, Mus musculus
[11] = Toxicity day survivors expressed as number of animals that survived to day five/ number of test animals under control group B at a dose of 50 mg/kg; 6 survived out of 6; assay type: functional, Mus musculus
[12] = Antileukemic activity against Murine P388 lymphocytic leukemia, body weight difference of the test animals compared to control group B animals at a dose of 50 mg/kg; assay type: functional, Mus musculus; parameters: unit not given here; in short: as §1
P388 [13] = test: Log cell population relative to cell population at the beginning of treatment compared to control group B at a dose of 50 mg/kg; assay type: functional, Mus musculus
[14] = Antileukemic activity against Murine P388 lymphocytic leukemia, body weight difference of the test animals compared to control group B animals at a dose of 12.5 mg/kg; assay type: functional, Mus musculus; parameters: unit not given here; in short: as §1
[15] = Percent increase in life span of test animals compared to untreated tumor-bearing control group B animals at a dose of 100 mg/kg; assay type: functional; conditions: Mus musculus
[16] = Toxicity day survivors expressed as number of animals that survived to day five/ number of test animals under control group B at a dose of 100 mg/kg; 6 survived out of 6; assay type: functional, Mus musculus
P388 [17] = test: Log cell population relative to cell population at the beginning of treatment compared to control group A at a dose of 50 mg/kg; assay type: functional, Mus musculus
[18] = Antileukemic activity against Murine P388 lymphocytic leukemia, body weight difference of the test animals compared to control group C animals at a dose of 50 mg/kg; assay type: functional, Mus musculus; parameters: unit not given here; in short: as §1
P388 [19] = test: Log cell population relative to cell population at the beginning of treatment compared to control group C at a dose of 200 mg/kg; assay type: functional, Mus musculus
[20] = Antileukemic activity against Murine P388 lymphocytic leukemia, body weight difference of the test animals compared to control group C animals at a dose of 100 mg/kg; assay type: functional, Mus musculus; parameters: unit not given here; in short: as §1
[21] = Percent increase in life span of test animals compared to untreated tumor-bearing control group C animals at a dose of 200 mg/kg; assay type: functional; conditions: Mus musculus
[22] = Toxicity day survivors expressed as number of animals that survived to day five/ number of test animals under control group C at a dose of 50 mg/kg; 6 survived out of 6; assay type: functional, Mus musculus
[23] = Percent increase in life span of test animals compared to untreated tumor-bearing control group C animals at a dose of 50 mg/kg; assay type: functional; conditions: Mus musculus
[24] = Antileukemic activity against Murine P388 lymphocytic leukemia, body weight difference of the test animals compared to control group C animals at a dose of 200 mg/kg; assay type: functional, Mus musculus; in short: as §1
[25] = Toxicity day survivors expressed as number of animals that survived to day five/ number of test animals under control group C at a dose of 25 mg/kg; 6 survived out of 6; assay type: functional, Mus musculus
P388 [26] = test: Log cell population relative to cell population at the beginning of treatment compared to control group C at a dose of 100 mg/kg; assay type: functional, Mus musculus
P388 [27] = test: Log cell population relative to cell population at the beginning of treatment compared to control group C at a dose of 25 mg/kg; assay type: functional, Mus musculus
[28] = Percent increase in life span of test animals compared to untreated tumor-bearing control group C animals at a dose of 100 mg/kg; assay type: functional; conditions: Mus musculus
[29] = Percent increase in life span of test animals compared to untreated tumor-bearing control group C animals at a dose of 25 mg/kg; assay type: functional; conditions: Mus musculus
[30] = Antileukemic activity against Murine P388 lymphocytic leukemia, body weight difference of the test animals compared to control group C animals at a dose of 25 mg/kg; assay type: functional, Mus musculus; in short: as §1
[31] = Toxicity day survivors expressed as number of animals that survived to day five/ number of test animals under control group C at a dose of 100 mg/kg; 6 survived out of 6; assay type: functional, Mus musculus
[32] = Toxicity day survivors expressed as number of animals that survived to day five/ number of test animals under control group C at a dose of 200 mg/kg; 6 survived out of 6; assay type: functional, Mus musculus

SMILES: Cc1c(COC(=O)NC(C)C)c(COC(=O)NC(C)C)c2n1CS(=O)(=O)C2
- TDS [1]: 6
- ILS at 12.5 mg/kg [2]: 42%
- KE (P388 [3]): 2.39
- BWD [4]: -1.8
- KE (P388 [5]): 0.85
- ILS at 50 mg/kg [6]: 84%
- KE (P388 [7]): >6.77
- ILS at 25 mg/kg [8]: 59%
- BWD [9]: -4
- TDS [10]: 6
- TDS [11]: 6
- BWD [12]: -1.8
- KE (P388 [13]): 4.71
- BWD [14]: -1.1
- ILS at 100 mg/kg [15]: 118%
- TDS [16]: 6

SMILES: CNC(=O)OCc1c(COC(=O)NC)c2n(c1C)C[S+]([O-])C2 (configuration not stated)
- KE (P388 [17]): -0.09
- BWD [18]: 1.1
- KE (P388 [19]): -0.08
- BWD [20]: 0.8
- ILS at 200 mg/kg [21]: 15%
- TDS [22]: 6
- ILS at 50 mg/kg [23]: 13%
- BWD [24]: 0.4
- TDS [25]: 6
- KE (P388 [26]): -0.05
- KE (P388 [27]): -0.09
- ILS at 100 mg/kg [28]: 22%
- ILS at 25 mg/kg [29]: 13%
- BWD [30]: 0
- TDS [31]: 6
- TDS [32]: 6
